# Only some compounds are listed: those with a hit (about 7.2% of all), similar ones and a draw of the others.
# BAP1 inh: blocks human BAP1 ubiquitin-AMC hydrolysis. Q92560. recombinant BAP1, Ub-AMC hydrolysis fluorescence kinetic; stronger effect = lower value. calls only at 20 µM. actives 0.48% (n = 72,000);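 active means activity remaining at or below 50% of control, provided the compound also passes the data quality filters; inactive means the rest, including low values that fail the filters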;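 further: 100% = DMSO wells rate and 0% = substrate alone blank rate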
# Target sequence (Q92560 whole entry, looked up): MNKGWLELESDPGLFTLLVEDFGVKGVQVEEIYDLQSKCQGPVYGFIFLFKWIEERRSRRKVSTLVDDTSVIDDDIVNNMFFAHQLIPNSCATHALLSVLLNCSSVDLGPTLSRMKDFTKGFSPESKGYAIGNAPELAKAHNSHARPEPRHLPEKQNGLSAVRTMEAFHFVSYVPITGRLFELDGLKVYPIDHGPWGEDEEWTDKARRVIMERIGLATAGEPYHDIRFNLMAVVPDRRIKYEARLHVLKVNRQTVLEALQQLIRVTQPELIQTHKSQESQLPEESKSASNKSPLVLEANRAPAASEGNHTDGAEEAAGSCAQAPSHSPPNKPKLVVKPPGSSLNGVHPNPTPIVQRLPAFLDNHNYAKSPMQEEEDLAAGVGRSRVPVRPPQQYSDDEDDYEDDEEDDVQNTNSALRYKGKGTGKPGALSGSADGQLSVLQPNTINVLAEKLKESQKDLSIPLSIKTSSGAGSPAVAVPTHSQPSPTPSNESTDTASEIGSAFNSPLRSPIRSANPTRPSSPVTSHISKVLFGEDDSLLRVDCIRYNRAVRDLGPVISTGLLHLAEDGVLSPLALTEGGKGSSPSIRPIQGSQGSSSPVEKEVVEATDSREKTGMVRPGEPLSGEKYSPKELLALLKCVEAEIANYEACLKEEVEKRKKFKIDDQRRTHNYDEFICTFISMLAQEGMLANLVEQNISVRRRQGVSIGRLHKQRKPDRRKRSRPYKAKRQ
# DAT uptake mod: changed human dopamine transporter uptake under cocaine IC80; Q01959; LLC-PK1 hDAT cells, [14C]-dopamine uptake with cocaine IC80; actives deviate in either direction; B-score at 10 µM; actives 1.3% (n = 110,000); AID 449768;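 active means Z score or B-score, a plate-position-corrected score, falls beyond the plate's 99.7% confidence bounds, in either direction; inactive means both scores lie inside the 99.7% bounds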;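 further: scored against the spread of the other compound wells on the same plate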
# M1 antag: antagonists of rat M1 muscarinic receptor. P08482. CHO-M1 cells, Fluo-4 calcium, ACh EC80 antagonist mode; stronger effect = lower value. B-score at 10 µM. actives 3.4% (n = 64,000). AID 628;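 active means calcium fluorescence response, raw or row-and-column corrected B-score, differing from the plate sample mean either way at a set confidence level, mostly lower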
# M1 ag: activates the M1 muscarinic receptor; CHO-M1 cells, Fluo-4 calcium fluorescence, agonist mode; stronger effect = higher value; B-score at 10 µM; actives 3% (n = 64,000);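 active means fluorescence rise, raw or as B-score row- and column-corrected plate score, outside the 99.7% band of its plate's samples, either direction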
# HEK293 NFkB inh: inhibitors of the PMA/ionomycin-induced NF-kB reporter in HEK293 cells | HEK-293 NF-kB luciferase reporter, luminescence | inhibition, % at 3 µM | actives 0.21% (n = 62,000) | AID 465;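 active means inhibition above the mean of all tested compounds plus 3 SD, cut at about 40% in these data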;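 further: 0% = stimulated DMSO wells and 100% = 10 µM reference inhibitor 5653914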
#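 Signal: luciferase luminescence; Material: HEK-293 cells with stable firefly luciferase reporter driven by four HIV NF-kB elements; Probe or stimulus: PMA with ionomycin; Replication: tested once; Times: 1 h compound pretreatment, then 16 h stimulation at 37 °C, 5% CO2; Benchmarks: DMSO and 10 µM reference inhibitor; Evaluation: per-plate % inhibition versus controls.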
# D1 mod: allosterically modulates the human D1 dopamine receptor; HEK293 D1, CRE-luciferase, dopamine EC30 potentiation; actives deviate in either direction; actives 5.9% (n = 58,000); B-score at 10 µM; P21728;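 active means luminescence count or its row- and column-corrected plate score outside the 99.7% band of the plate's sample wells, on either side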
# Active calls of the source: *; i = inactive; / = no result shown; + = active, no number.
SMILES,BAP1 inh,DAT uptake mod,M1 antag,M1 ag,HEK293 NFkB inh,D1 mod
CCn1cc(C(=O)NCc2ccc(C)o2)c2cc(OC)c(OC)cc2c1=O,i,-0.57,/,/,6,-6.3*
Cc1cccc(NC(=O)c2ccc(S(=O)(=O)N3CCCCC3)cc2)n1,i,0.36,-2.4,-2.6*,5,0.48
CCOc1cc(CNc2ccc3[nH]c(=O)[nH]c3c2)ccc1OCC(=O)NC(C)(C)C,i,-1.4,-0.97,7.4*,15,-1.7
O=C(Cn1ncc2c(=O)oc3ccccc3c21)N1CCN(C(=O)c2ccco2)CC1,i,-0.98,-0.51,-0.35,16,-0.58
Oc1c(C(Nc2nc3ccccc3s2)c2ccco2)ccc2cccnc12 (stereo not given),/,0.42,1.2,0.16,71*,0.14
Cc1ccccc1Nc1nc(CSc2nnnn2-c2ccccc2)cs1,/,-8*,/,/,/,/
COc1ccc(N=C2NN=C(c3ccc4c(c3)OCCO4)CS2)cc1,/,3.1*,/,/,/,/
Cc1cc2oc(=O)c3c(c2cc1OC(=O)c1ccco1)CCCC3,/,-0.91,0.67,0.1,13,-0.79
CN1CCc2c(sc3c2C(=O)NC(c2cn(Cc4ccccc4)c4ccccc24)N3)C1 (stereo not given),i,-0.011,0.0065,-1,27,0.97
COc1cccc(C=Nc2cccnc2)c1O,i,-7*,-0.24,-0.23,46*,0.54
CCN=c1scc(-c2ccc3c(c2)NC(=O)CO3)n1N=C1CCCC1,i,5.5*,-0.26,1.8,26,-1.4
CC(=O)N(CN1C(=O)c2ccccc2C1=O)c1ccccc1,i,-1.1,-0.89,1,13,-0.13
Cc1cc(C(=O)Nc2cccc(C(=O)O)c2)oc1C,/,0.086,-0.53,0.33,30,-4.4*
COCCn1c(SCc2ccccc2Cl)nc2c1c(=O)[nH]c(=O)n2C,i,0.026,-0.4,-2.1,12,2
Cc1ccn2c(-c3csc(NCc4ccccc4)n3)c(C)nc2c1,/,2.9*,/,/,/,/
CCC(=O)N1CCN(c2ccccc2NC(=O)COc2cccc(C)c2)CC1,i,0.95,-0.6,2.6,12,1.2
CCOC(=O)N1CCC(N2Cc3cccc(C(=O)NCc4ccc(OC)cc4)c3C2=O)CC1,i,/,/,/,12,2.9
Cc1c(CCC#N)c(N2CCCCC2)n2c(nc3ccccc32)c1C#N,i,/,-0.088,1.6,/,3
COc1cccc(C(=O)OCn2nnc3ccccc3c2=O)c1OC,i,-0.84,-0.4,-0.4,25,5.2*
N#CCCN1CCN(C(=S)c2ccc(-c3cccc(Cl)c3)o2)CC1,i,2.4*,-0.24,0.37,-9,1
CC1=C(/C=C/C(C)=C/C=C/C(C)=C/C(=O)Nc2ccc(O)cc2)C(C)(C)CCC1,+,/,/,/,/,/
CCOC(=O)C1CCCN(Cc2nc(N)nc(Nc3ccc(Cl)cc3)n2)C1 (stereo not given),i,0.45,-0.086,0.33,26,0.21
Cc1cc(C(F)(F)F)nn1CC(=O)Nc1ccc([N+](=O)[O-])cc1Cl,i,/,/,/,/,/
NCCCCCc1nnc(SCc2ccc(Cl)cc2Cl)o1,/,0.3,/,/,/,/
COc1ccc(-c2nc(N)ncc2Oc2ccccc2Br)c(O)c1,i,-0.29,-0.11,-0.19,28,14*
SMILES,BAP1 inh,DAT uptake mod,M1 antag,M1 ag,HEK293 NFkB inh,D1 mod
COc1ccc(CN2CCCN(Cc3ccc(OC)cc3)C2c2ccc(F)cc2)cc1,i,/,/,/,/,/
Fc1ccc(-c2nc3nc4ccccc4nc3n2Cc2ccco2)cc1,i,0.0044,0.037,0.17,-26,0.32
O=c1oc2ccc(Cl)cc2cc1-c1nnc(Nc2ccc(F)cc2)s1,i,/,/,/,/,/
COc1ccccc1C(=O)Nc1cc(-c2nc3cc(Cl)ccc3o2)ccc1C,i,/,/,/,/,/
Cc1nc(N2CCCC2)c2nnn(Cc3ccccc3Cl)c2n1,i,0.26,-0.96,-0.61,5,/
Cc1ccc(C(C)C)c(OCC(O)CNC(C)(C)C)c1 (stereo not given),i,/,/,/,/,/
Cc1ccc(-c2nnn(CC(=O)N3CCCc4ccccc43)n2)cc1,/,-7.8*,/,/,/,/
CSc1nnc2n(C3CCCCC3)c(=O)c3c4c(sc3n12)CCCC4,/,/,1.9,-0.26,/,/
COc1cc2nc(SCC(=O)NCc3ccco3)n(Cc3ccc(Cl)cc3)c(=O)c2cc1OC,i,3.8*,-0.12,0.91,4,-3.8*
Cn1c(=O)c(C(=O)NC2CCCCCCC2)c(O)c2ccccc21,i,0.016,-0.063,-0.043,11,1.4
CCOC(=O)C1CN(S(=O)(=O)c2ccc(OC)cc2)c2cc(S(=O)(=O)CC)ccc2O1 (stereo not given),/,-7.9*,/,/,/,/
CCOC(=O)C1CCCN(CC(=O)Nc2c(C(=O)OC)[nH]c3ccc(Cl)cc23)C1 (stereo not given),i,2.9*,0.034,-0.43,6,1.5
Cc1ccc(C(C)C)c(OCC(=O)Nc2ccccc2N2CCN(C)CC2)c1,i,1.3,-0.22,0.8,20,/
COc1ccc2c(c1)CC/C(=C\Nc1ccc3c(c1)OCO3)C2=O,/,-0.23,/,/,/,/
CCOc1ccc(-c2nnn(CC(=O)Nc3cccc(OC)c3)n2)cc1OCC,i,1.4,0.13,-0.87,18,13*
CN(C)C=NCCn1c(N2CCOCC2)nc2c1c(=O)n(C)c(=O)n2C,i,-0.87,-0.99,0.7,8,-3.8*
CC(=O)Nc1sc(NC(=O)c2ccc(C)cc2)nc1-c1cccs1,/,-2.7*,/,/,/,/
COc1ccc(C(=O)Nc2nc(-c3cccs3)c(NC(C)=O)s2)cc1,/,-1.5,/,/,/,/
Cc1cc(C)nc(Sc2ncnc3sc4c(c23)CCC4)n1,/,1.2,/,/,/,/
O=C(Nc1nncs1)c1ccc(S(=O)(=O)c2ccccc2)cc1,i,-8.7*,0.026,-1.5,7,-0.47
O=C(Nc1ccc2c(c1)OCO2)c1cccc(F)c1,i,1.4,0.18,0.38,-1,0.23
COc1ccccc1-c1nnc(NC(=O)c2ccc(S(=O)(=O)N(C)Cc3ccccc3)cc2)o1,i,-8.6*,0.44,0.56,34,-0.51
O=C(NC1CCCCC1)NC1(C(=O)N2CCN3CCCC3C2)CCCCC1 (stereo not given),i,0.028,-0.78,-0.025,9,-3*
CCCc1cc(=O)[nH]c(SCC(=O)N(CC(C)C)C2CCS(=O)(=O)C2)n1 (stereo not given),i,3.1*,0.33,0.91,17,-0.2
CCOc1ccccc1OCCCCCc1c(C)n[nH]c1C,i,0.61,-1.8,0.13,15,-2.4*
SMILES,BAP1 inh,DAT uptake mod,M1 antag,M1 ag,HEK293 NFkB inh,D1 mod
CNCCCC1Sc2ccccc2Oc2ccccc21 (stereo not given),/,-0.93,/,/,/,/
Cc1cccc(C)c1NC(=O)CS(=O)CC(=O)NC1CCN(Cc2ccccc2)CC1 (stereo not given),i,0.99,-0.18,0.13,14,-0.35
COc1cc(C2C(C#N)=C(N)Oc3cc(C)n(Cc4ccccn4)c(=O)c32)cc2c1OCO2 (stereo not given),/,/,-10*,34*,/,0.052
COC(=O)c1sc2nc(-c3ccccc3)c3c(c2c1N)CCCC3,/,-1.1,/,/,/,/
O=c1cc(-c2ccccc2Cl)oc2c(NS(=O)(=O)c3cc(Cl)cc(Cl)c3O)ccc(O)c12,/,-6.3*,/,/,/,/
COc1ccc2[nH]c3c(N4CC(C)OC(C)C4)ncnc3c2c1 (stereo not given),/,1.8,/,/,/,/
